ChEMBL document CHEMBL1136924 (J Med Chem, 2009)
Active and inactive are the calls of the source.

Legend:
[1] = Plasma concentration in CD1 albino mouse at 5 mg/kg, ip after 15 mins; type: ADME, organism-based; set-up: dose 5 mg/kg, route intraperitoneal
Procedure, shortened: (§1)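 Male CD1 mice (25-30 g) given ip 5 or 20 mg/kg, killed at set times; trunk blood plasma and brain collected. Solid-phase C18 extraction with internal standard, HPLC-UV at 240 nm. Quantification limits about 0.25 nmol/mL plasma, 0.5 nmol/g brain. Three mice per point. Half-life 0.693/β; clearance dose·F/AUC.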

[2] = Elimination half life in CD1 albino mouse plasma at 20 mg/kg, ip; type: ADME, organism-based; set-up: dose 20 mg/kg, route intraperitoneal; conditions: read-out: beta t1/2; procedure, shortened: as §1
[3] = target: T1, Adrenergic receptor alpha-1 (Rattus norvegicus, UniProt P15823+P23944+P43140); experiment: Displacement of [3H]prazosin from adrenergic alpha1 receptor in rat cortex
T1 sequence (P15823 whole entry): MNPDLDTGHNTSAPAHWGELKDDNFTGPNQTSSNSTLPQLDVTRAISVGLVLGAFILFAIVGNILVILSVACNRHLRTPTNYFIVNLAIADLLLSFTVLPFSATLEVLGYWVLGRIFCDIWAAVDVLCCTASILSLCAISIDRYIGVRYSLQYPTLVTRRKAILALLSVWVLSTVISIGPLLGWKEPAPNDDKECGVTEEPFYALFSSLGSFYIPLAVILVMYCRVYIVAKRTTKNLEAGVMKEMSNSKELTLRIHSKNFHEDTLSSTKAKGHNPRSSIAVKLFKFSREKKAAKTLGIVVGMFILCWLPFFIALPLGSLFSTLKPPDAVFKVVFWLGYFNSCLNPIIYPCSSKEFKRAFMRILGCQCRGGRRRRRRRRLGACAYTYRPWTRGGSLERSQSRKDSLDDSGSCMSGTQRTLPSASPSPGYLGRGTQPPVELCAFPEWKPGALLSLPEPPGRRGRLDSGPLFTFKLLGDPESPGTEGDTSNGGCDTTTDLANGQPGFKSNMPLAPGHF
T1 sequence (P23944 whole entry): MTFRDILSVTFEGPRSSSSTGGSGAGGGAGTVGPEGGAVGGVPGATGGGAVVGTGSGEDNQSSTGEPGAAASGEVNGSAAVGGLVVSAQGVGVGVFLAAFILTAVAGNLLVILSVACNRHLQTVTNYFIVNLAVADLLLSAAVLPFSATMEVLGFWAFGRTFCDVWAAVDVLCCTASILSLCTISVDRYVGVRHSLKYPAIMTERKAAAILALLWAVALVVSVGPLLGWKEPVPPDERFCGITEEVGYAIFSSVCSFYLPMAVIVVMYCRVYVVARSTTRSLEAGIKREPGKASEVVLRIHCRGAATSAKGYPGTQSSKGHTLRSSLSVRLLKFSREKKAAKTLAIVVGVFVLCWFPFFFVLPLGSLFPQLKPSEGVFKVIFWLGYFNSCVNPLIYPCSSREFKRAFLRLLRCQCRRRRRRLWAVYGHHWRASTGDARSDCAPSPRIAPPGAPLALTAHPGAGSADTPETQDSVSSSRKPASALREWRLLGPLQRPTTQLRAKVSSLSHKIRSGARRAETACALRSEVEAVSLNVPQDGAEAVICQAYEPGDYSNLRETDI
T1 sequence (P43140 whole entry): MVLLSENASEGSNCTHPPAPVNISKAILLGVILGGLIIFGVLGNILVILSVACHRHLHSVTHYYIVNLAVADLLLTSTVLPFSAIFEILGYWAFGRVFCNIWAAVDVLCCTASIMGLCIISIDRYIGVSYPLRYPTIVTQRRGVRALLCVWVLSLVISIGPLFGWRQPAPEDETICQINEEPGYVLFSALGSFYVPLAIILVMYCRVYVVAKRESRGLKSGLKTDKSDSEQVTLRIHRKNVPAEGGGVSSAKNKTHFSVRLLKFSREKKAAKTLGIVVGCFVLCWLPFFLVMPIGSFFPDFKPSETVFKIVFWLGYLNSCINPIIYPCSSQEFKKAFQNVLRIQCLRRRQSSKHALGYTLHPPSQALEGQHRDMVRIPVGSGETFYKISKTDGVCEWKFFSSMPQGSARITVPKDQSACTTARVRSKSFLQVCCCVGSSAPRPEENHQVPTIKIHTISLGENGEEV

[4] = system: Rattus norvegicus; experiment: Activity at 5HT3 receptor in urethane-anesthetized Sprague-Dawley rat assessed as effect on heart rate at 100 ug/kg, iv measured after 5 to 30 mins post-treatment by von Bezold-Jarisch reflex test relative to 40 ug/kg, iv 1-phenylbiguanide; type: functional, organism-based
[5] = Plasma concentration in CD1 albino mouse at 20 mg/kg, ip after 15 mins; type: ADME, organism-based; set-up: dose 20 mg/kg, route intraperitoneal; procedure, shortened: as §1
[6] = target: T2, 5-hydroxytryptamine receptor 3A (Cavia porcellus) (UniProt O70212); experiment: Agonist activity at 5HT3 receptor in voltage-stimulated guinea pig left atrium assessed as positive inotropic potency at 100 uM; type: functional, tissue-based; conditions: Cardiac atrium
T2 sequence (whole entry): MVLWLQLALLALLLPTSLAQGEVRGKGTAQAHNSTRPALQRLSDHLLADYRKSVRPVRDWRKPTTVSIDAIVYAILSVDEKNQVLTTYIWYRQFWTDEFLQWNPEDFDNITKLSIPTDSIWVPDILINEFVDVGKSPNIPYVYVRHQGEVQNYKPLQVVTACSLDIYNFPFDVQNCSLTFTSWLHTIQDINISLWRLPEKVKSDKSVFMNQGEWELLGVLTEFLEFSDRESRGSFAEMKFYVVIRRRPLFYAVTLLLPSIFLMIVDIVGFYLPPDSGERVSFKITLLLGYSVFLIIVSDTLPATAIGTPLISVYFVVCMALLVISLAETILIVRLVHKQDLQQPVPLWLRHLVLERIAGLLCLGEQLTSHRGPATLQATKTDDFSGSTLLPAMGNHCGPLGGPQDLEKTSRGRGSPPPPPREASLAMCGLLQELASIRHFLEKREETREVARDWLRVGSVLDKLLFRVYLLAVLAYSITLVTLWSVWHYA
Procedure, shortened: (§2)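 Guinea pig left and right atria were hung in a 15 mL bath of PSS (pH 7.4, 95% O2-5% CO2, 35 °C) with ketanserin 1 µM. The right atrium beat spontaneously; the left was paced at 1 Hz. Cumulative doses (0.1-100 µM; DMSO ≤0.3%) were added after 45-60 min stabilization. Rate or isometric force was recorded. EC50 came from Probit analysis, n≥4. Intrinsic activity was taken relative to 5-HT.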

[7] = target: T2, 5-hydroxytryptamine receptor 3A (Cavia porcellus); experiment: Agonist activity at 5HT3 receptor in spontaneously beating guinea pig right atrium assessed as positive chronotropic potency; type: functional, tissue-based; conditions: Cardiac atrium
Procedure, shortened: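 Isolated guinea pig atria in PSS (Tyrode) with ketanserin 1 µM, 95% O2-5% CO2, pH 7.4, 35 °C. Right atrium beating spontaneously (rate); left atrium paced 1 Hz, 0.6-0.8 ms pulses near 50% threshold (force). Isometric recording after 45-60 min stabilization.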

[8] = target: T2, 5-hydroxytryptamine receptor 3A (Cavia porcellus); experiment: Agonist activity at 5HT3 receptor in spontaneously beating guinea pig right atrium assessed as positive chronotropic potency at 100 uM; type: functional, tissue-based; conditions: Cardiac atrium; procedure, shortened: as §2
[9] = target: T3, 5-hydroxytryptamine receptor 3A (Cavia porcellus, UniProt O70212); experiment: Antagonist activity at 5HT3 receptor in spontaneously beating guinea pig right atrium assessed as inhibition of serotonin-induced maximum response by noncompetitive binding assay; type: tissue-based, Cardiac atrium
T3 sequence (O70212 whole entry): T2 sequence (whole entry)
Procedure, shortened: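 Spontaneously beating guinea pig right atrium; 5-HT concentration-response curves (0.001-1.0 µM) before and after 30 min antagonist exposure at three concentrations. IC50 is inhibition of 50% of maximal 5-HT response, Probit analysis, n = 4-6.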

Row | Structure (SMILES) | concentration at 0.25 h [1] [µM] | half-life [2] [min] | Ki [3] [µM] | Activity [4] | concentration at 0.25 h [5] [µM] | pD2 [6] | pD2 [7] | pD2 [8] | IC50 [9] [µM]
1 | N[C@@H](CN1CCN(c2nc3cc(F)ccc3n3cccc23)CC1)C(=O)O | 2 | 53 | > 10 | inactive | 12 | inactive | 5.98 | – | –
2 | N/C(CN1CCN(c2nc3cc(F)ccc3n3cccc23)CC1)=N\O | – | – | > 10 | – | – | inactive | – | inactive | 5.75
